Our source for the IC50 values is ChEMBL document CHEMBL1158600, “Phenanthrenes from Dendrobium nobile and their inhibition of the LPS-induced production of nitric oxide in macrophage RAW 264.7 cells” (Bioorg Med Chem Lett, 2010).

The experiment has as its system RAW264.7. In words: Antiinflammatory activity in mouse RAW264.7 cells assessed as inhibition of LPS-induced NO production. The experiment is classed as functional, cell-based. In short, it runs like this: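 RAW 264.7 cells seeded at 2 × 10^5 cells/mL, stimulated with 1 µg/mL LPS with or without test compound, 37 °C for 24 h. Nitrite in cell-free supernatant measured by Griess reagent (sulfanilamide in phosphoric acid plus N-(1-naphthyl)ethylenediamine), absorbance at 550 nm against sodium nitrite standard curve. IC50 for 50% NO inhibition; triplicate, mean ± SD. Viability checked by CCK assay.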
For orientation: IC50 means the concentration that inhibits the measured activity by half. For the compound `COc1c(O)cc2c(c1OC)-c1ccc(O)cc1CC2` [ERIANTHRIDIN], the IC50 was determined as 19.5 µM.
`COc1cc(O)c2c(c1)CCc1cc(O)ccc1-2` [LUSIANTHRIDIN]: the 50% inhibitory concentration (IC50) was 9.6 µM.
For `COc1cc2ccc3cc(O)ccc3c2c(OC)c1O`, the IC50 is 35.7 µM.
Take `COc1cc(O)cc(CCc2ccc(OC)c(OC)c2)c1`: the IC50 was greater than 50 µM.
Under `COc1cc2c(c(O)c1OC)-c1ccc(O)cc1CC2` [EPHEMERANTHOL A] stands 12 µM; under `COc1cc2c(c(OC)c1O)-c1ccc(O)cc1CC2` [FLAVANTHRIDIN], 34.1 µM; under `N=C(N)NN` [PIMAGEDINE], 17.5 µM.
Consider `COc1cc(O)cc2c1-c1c(O)cccc1CC2` [HIRCINOL], for which the IC50 is 26.4 µM.
For `COc1c(O)c(O)cc2ccc3cccc(O)c3c12` [FIMBRIOL B], the 50% inhibitory concentration (IC50) came to 28.9 µM.
For `COc1c(O)cc2ccc3c(OC)ccc(O)c3c2c1OC`, the concentration for half-maximal inhibition (IC50) came to 20.4 µM.
Turning to `COc1cc(CCc2cc(OC)c(O)c(OC)c2)ccc1O` [MOSCATILIN], the half-inhibitory concentration (IC50) stood at 27.6 µM.
The figure for `COc1cc(O)cc(CCc2ccc(O)c(OC)c2)c1` [GIGANTOL] is greater than 50 µM; for `COc1c(O)c(O)cc2c1-c1c(O)cccc1CC2` [EPHENERANTHOL C] it is 17.6 µM.
